Laboratory results taken from ChEMBL document CHEMBL4007404, “Identification of High-Potency Human TLR8 and Dual TLR7/TLR8 Agonists in Pyrimidine-2,4-diamines” (J Med Chem, 2017).
Active and inactive are the calls of the source. The rule behind the calls is not given here.

Tests used:
[1] = biological target: T1, Toll-like receptor 7 (Homo sapiens) (UniProt Q9NYK1); assay: Agonist activity at human TLR7 expressed in HEK293 cells co-expressing secreted alkaline phosphatase assessed as induction of NF-kappaB/AP-1 promoter activity by measuring increase in secreted alkaline phosphatase level at 100 uM by spectrophotometric method; format: cell-based
T1 sequence (whole entry): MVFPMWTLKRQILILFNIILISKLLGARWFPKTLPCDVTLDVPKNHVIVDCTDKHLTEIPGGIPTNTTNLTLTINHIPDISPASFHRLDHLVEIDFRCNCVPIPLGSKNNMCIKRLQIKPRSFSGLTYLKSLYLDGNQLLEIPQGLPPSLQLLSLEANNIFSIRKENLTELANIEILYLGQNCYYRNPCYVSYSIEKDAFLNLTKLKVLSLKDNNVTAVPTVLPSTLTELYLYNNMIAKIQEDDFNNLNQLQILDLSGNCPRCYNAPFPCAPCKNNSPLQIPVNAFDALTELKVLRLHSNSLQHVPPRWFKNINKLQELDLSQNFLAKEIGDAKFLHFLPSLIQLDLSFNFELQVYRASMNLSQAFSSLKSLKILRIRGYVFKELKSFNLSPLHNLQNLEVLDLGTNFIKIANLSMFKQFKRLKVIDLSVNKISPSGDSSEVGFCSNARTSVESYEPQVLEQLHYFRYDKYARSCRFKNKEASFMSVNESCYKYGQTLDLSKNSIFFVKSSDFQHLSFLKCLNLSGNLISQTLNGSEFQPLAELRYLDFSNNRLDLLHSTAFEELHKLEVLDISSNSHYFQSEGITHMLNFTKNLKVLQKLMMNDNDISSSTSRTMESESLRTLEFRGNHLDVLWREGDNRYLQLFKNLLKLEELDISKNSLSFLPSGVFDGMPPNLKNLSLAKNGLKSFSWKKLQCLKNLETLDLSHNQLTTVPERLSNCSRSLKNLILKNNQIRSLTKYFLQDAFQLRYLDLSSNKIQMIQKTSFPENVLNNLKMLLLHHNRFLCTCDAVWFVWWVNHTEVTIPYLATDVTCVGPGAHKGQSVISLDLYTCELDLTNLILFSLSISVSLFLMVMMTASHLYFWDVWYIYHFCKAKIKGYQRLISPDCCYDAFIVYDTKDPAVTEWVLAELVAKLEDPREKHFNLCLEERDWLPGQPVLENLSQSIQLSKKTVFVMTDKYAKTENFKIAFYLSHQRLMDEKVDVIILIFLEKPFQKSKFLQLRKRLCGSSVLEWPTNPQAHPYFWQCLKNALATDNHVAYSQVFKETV

[2] = biological target: T2, Toll-like receptor 9 (Homo sapiens) (UniProt Q9NR96); assay: Activity at human TLR9 expressed in HEK293 cells co-expressing secreted alkaline phosphatase assessed as induction of NF-kappaB/AP-1 promoter activity by measuring increase in secreted alkaline phosphatase level by spectrophotometric method; format: cell-based
T2 sequence (whole entry): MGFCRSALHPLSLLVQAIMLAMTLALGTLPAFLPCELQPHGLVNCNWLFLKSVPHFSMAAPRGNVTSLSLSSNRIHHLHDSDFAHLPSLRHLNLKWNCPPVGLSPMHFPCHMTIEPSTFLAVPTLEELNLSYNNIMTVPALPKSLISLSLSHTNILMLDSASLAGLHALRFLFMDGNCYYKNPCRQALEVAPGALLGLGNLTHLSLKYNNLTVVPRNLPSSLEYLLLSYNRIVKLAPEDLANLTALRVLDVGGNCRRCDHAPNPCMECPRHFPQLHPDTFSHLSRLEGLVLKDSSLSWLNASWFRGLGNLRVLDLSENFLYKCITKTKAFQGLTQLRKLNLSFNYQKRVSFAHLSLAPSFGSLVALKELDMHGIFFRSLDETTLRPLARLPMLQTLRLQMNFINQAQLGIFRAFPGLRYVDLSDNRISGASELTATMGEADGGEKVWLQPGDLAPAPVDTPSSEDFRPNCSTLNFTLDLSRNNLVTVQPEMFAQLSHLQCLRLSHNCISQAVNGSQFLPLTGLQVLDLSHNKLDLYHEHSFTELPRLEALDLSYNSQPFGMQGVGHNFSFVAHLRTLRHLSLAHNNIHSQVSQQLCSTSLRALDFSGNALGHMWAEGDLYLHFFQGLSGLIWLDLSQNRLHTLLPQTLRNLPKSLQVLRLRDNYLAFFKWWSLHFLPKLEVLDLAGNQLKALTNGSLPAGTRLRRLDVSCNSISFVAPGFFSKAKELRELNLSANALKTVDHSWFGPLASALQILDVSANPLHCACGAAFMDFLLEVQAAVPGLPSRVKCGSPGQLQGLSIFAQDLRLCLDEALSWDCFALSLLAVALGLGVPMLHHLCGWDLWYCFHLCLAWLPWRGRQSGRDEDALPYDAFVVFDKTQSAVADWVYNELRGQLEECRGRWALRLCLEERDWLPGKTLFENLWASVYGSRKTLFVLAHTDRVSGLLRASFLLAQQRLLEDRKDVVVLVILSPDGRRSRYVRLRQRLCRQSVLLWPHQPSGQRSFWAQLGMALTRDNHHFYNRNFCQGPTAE
How it was run: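 HEK293 cells stably co-transfected with the relevant human TLR (2, 3, 4, 5, 7, 8 or 9) plus an NF-κB/AP-1-driven secreted alkaline phosphatase reporter, kept in selection medium. Cells at ~10⁵ cells/ml were exposed to graded concentrations of stimuli in 384-well format, liquid-handler assisted. Supernatant sAP was read at 620 nm with an alkaline phosphatase-specific chromogen.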

Row | SMILES | Activity [1] | Activity [2]
1 | CCCCNc1nc(N)nc(C)c1C#CCc1ccccc1 | inactive | inactive
2 | CCCCCc1c(C)nc(N)nc1NCCCC |  | inactive
3 | CCCCNc1nc(N)nc(C)c1CCCC1CCCCC1 |  | inactive
4 | CCCCNc1nc(N)nc(C)c1CCCN1CCCC1 |  | inactive
5 | CCCCNc1nc(N)nc(C)c1CCCn1ccc2ccccc21 |  | inactive
6 | CCCCNc1nc(N)nc(C)c1C#CCN1CCCCC1 | inactive | inactive
7 | CCCCNc1nc(N)nc(C)c1CCCN1CCN(c2ccccc2)CC1 |  | inactive
8 | CCCCNc1nc(N)nc(C)c1C |  | inactive
9 | CCCCNc1nc(N)nc(C)c1CCCN1CCCCCC1 |  | inactive
10 | CCCCNc1nc(N)nc(C)c1CCCN1Cc2ccccc2C1 |  | inactive
11 | CCCCNc1nc(N)nc(C)c1CCCCN1CCOCC1 |  | inactive
12 | CCCCNc1nc(N)nc(C)c1CCCN1CCOCC1 |  | inactive
13 | CCCCNc1nc(N)nc(C)c1CCc1ccccc1 |  | inactive
14 | CCCCNc1nc(N)nc(C)c1CCCCCc1ccccc1 |  | inactive
15 | CCCCNc1nc(N)nc(C)c1CCCc1ccccc1 |  | inactive
16 | CCCCNc1nc(N)nc(C)c1CCCN1CCCCC1 |  | inactive
17 | CCCCNc1nc(N)nc(C)c1CCCCc1ccccc1 |  | inactive
18 | CCCC#Cc1c(C)nc(N)nc1NCCCC | inactive | inactive
19 | CCCCNc1nc(N)nc(C)c1C#C[Si](C)(C)C | inactive | inactive

Row | SMILES | Activity [1] | Activity [2]
20 | CCCCNc1nc(N)nc(C)c1CCCn1cccn1 |  | inactive
21 | CCCCNc1nc(N)nc(C)c1CCCN1CCNCC1 |  | inactive
22 | CCCCNc1nc(N)nc(C)c1CCCC |  | inactive
23 | CCCCNc1nc(N)nc(C)c1CCCN1CCN(C)CC1 |  | inactive
24 | CCCCNc1nc(N)nc(C)c1CCCN(C)CCOC |  | inactive
25 | CCCCNc1nc(N)nc(C)c1CCCn1cncn1 |  | inactive
26 | CCCCNc1nc(N)nc(C)c1C#CCN1CCOCC1 | inactive | inactive
27 | CCCCNc1nc(N)nc(C)c1CCCN1CCN(C(=O)OC(C)(C)C)CC1 | inactive | inactive
28 | CCCCNc1nc(N)nc(C)c1CCCn1c(C)nc2ccccc21 |  | inactive
29 | CCCCNc1nc(N)nc(C)c1CCCN1CCSCC1 |  | inactive
30 | C#Cc1c(C)nc(N)nc1NCCCC | inactive | inactive
31 | CCCCNc1nc(N)nc(C)c1CCCN1C(=O)c2ccccc2C1=O |  | inactive
32 | CCCCNc1nc(N)nc(C)c1CC |  | inactive
33 | CCCCNc1nc(N)nc(C)c1CCCN(C)C |  | inactive
34 | CCCCNc1nc(N)nc(C)c1CCCN(CC)CC | inactive | inactive
35 | CCCCNc1nc(N)nc(C)c1CCCCO |  | inactive
36 | CCCCNc1nc(N)nc(C)c1CCC(C)(C)O |  | inactive
37 | CCCCNc1nc(N)nc(C)c1CCCC(C)(C)O |  | inactive
